Assay outcomes from PubChem.
Only a selection was taken, and hits are over-represented in it overall.
Hep lipid drop – hepatic lipid droplet formation modulation; AML12 mouse hepatocytes, oleate lipid droplets, BODIPY imaging; inhibition, % at 6.5 µM; hit rate 0.4% among 240,000;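 active means lipid droplet intensity inhibited by at least 50%, with more than 500 cells counted; inconclusive means wells with under 300 cells, treated as cytotoxic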
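Material – mouse AML12 hepatocyte cell line, fixed after treatment · Compound dosing – one dose, 6.5 µM compound · Times – compound with oleate, overnight · Measured by – Image-based BODIPY and DAPI two-channel analysis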
Redox H2O2 prof – compounds producing H2O2 with reducing agent – biochemical, NIH compound library profiling, artefact control for MLSCN library redox annotation, primary screen | AID 878 | DTT-dependent redox cycling H2O2, phenol red/HRP absorbance; 100% = 100 µM peroxide control, 0% = buffer | hit rate 0.03% among 200,000 | activation, % at 10 µM;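 active means activation of at least 50% relative to the plate's high and low controls in the primary single-dose screen; inactive means activation below 50%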;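 further: compound incubated with DTT at 0.8 mM final as the reducing agent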
L major viab – inhibitors of Leishmania major promastigote growth. Leishmania major promastigotes, resazurin fluorescence viability. inhibition, % at 10 µM. hit rate 9% among 200,000. AID 1063; in the data active means inhibition above about 50%;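 further: promastigotes grown with compound for 44 hours at 28 °C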
MPTP inh – blocks calcium-induced mitochondrial swelling; isolated mouse mitochondria, Ca2+ swelling absorbance, 30 min; inhibition, % at 10 µM; hit rate 1.4% among 360,000; AID 602449;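 active means inhibition of 50% or more, scaled per plate between neutral and stimulator controls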;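 further: 0% = DMSO wells given calcium and 100% = 1 mM EGTA wells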
T cruzi inh – T. cruzi replication inhibition | hit rate 1.4% among 300,000 | T. cruzi beta-gal in NIH3T3, luminescence, 90 h | AID 1885 | inhibition, % (concentration not given with the values);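 active means mean inhibition across valid replicates above about 55%, limit read from the data; inconclusive means mean below that limit but half or more replicates reach it; inactive means mean below it, under half of replicates reach it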;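 further: signal also drops with host cell toxicity which is not excluded here; 0% = plate median of DMSO wells and 100% = zero luminescence signal; higher percent means less beta-gal luminescence so fewer parasites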
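Read-out: Parasite load inhibition, % | Test system: Mouse NIH/3T3 fibroblasts infected with β-gal-expressing T. cruzi Tulahuen C4 | Amount: 5,000 cells/well | Medium: DMEM, 2% fetal bovine serum | Signal: GalScreen β-gal luminescence, detergent lysis, 60 min | Timing: 3 h attach, ≥90 h co-culture | Also added: Tulahuen C4 trypomastigotes, 5000/well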
Starred values were filed as active, the others as inactive; ? = inconclusive; · = not tested or not shown.

SMILES	Hep lipid drop	Redox H2O2 prof	L major viab	MPTP inh	T cruzi inh
COc1ccc(CNC(C)Cc2cccs2)cc1 (stereo not given)	-7	-1	77*	2	-4
CN1CCN(C(=O)Cc2ccccc2)CC1	-12	·	·	-2	1
COc1cc(NC(=O)CN2C3CCC2CC(O)(c2cccnc2)C3)cc(OC)c1 (stereo not given)	-2	0	93*	-2	2
CN1CCN(c2ccc(S(C)(=O)=O)cc2[N+](=O)[O-])CC1	-2	0	54*	1	6
CC1CC2(C)C(=CC1=O)CCC1C3CCC(C)(O)C3(C)CC3OC312 (stereo not given)	·	·	·	-1	·
COc1ccc2c(c1)C(NC(C)=O)CCc1cc(OC)c(OC)c(OC)c1-2 (stereo not given)	·	·	·	0	·
CC(C)CNC(=O)c1c(N)n(Cc2ccc3c(c2)OCO3)c2nc3ccccc3nc12	14	2	68*	3	23
Cc1[nH]c2ccc(O)cc2c1CCN	·	·	·	-2	·
CC(C)c1ccc(N=Cc2c(O)n(C3CC3)c(=S)[nH]c2=O)cc1	33	·	·	2	-37
COc1ccc(-n2nnnc2C(CCc2ccccc2)N2CCC3(CC2)C(=O)NCN3c2ccccc2)cc1 (stereo not given)	·	·	·	4	·
CCCNC(=O)N1[C@H]2CC[C@@H]1C(C(=O)OC)=C(c1c(C)noc1C)C2	·	·	·	0	·
CCC1=Nc2cc(C(=O)N3CCC4(CC3)OCCO4)ccc2Sc2ccc(C)cc21	2	·	·	-1	22
Cc1ccc(N2Cc3ccccc3C2=N)cc1[N+](=O)[O-]	2	0	-4	-1	-10
CCN1C(=O)/C(=C\c2ccc([N+](=O)[O-])s2)C(=O)NC1=S	6	0	99*	·	·
CC(=O)N1CCC(N2CCCC(C(=O)c3cccc(Cl)c3)C2)CC1 (stereo not given)	-4	-10	92*	0	-2
COC(=O)C1=C(c2ccc(OC(F)(F)F)cc2)C[C@@H]2CC[C@H]1N2C(=O)N1CCC(O)CC1	·	·	·	1	·
C1=NCCCN2CCCCC12 (stereo not given)	·	·	·	1	·
Nc1c(C(=O)NCc2ccco2)c2nc3ccccc3nc2n1CCN1CCCCC1	-23	0	64*	0	69*
Brc1ccc2[nH]cc(C=NN3CCCCCC3)c2c1	·	·	·	2	·
COc1ccc(C(=O)C2CCCN(C3CSCCSC3)C2)c(OC)c1 (stereo not given)	-26	-1	21	-2	12
COCCCNC(=O)c1c(NC(=O)c2ccco2)n(Cc2ccccc2)c2nc3ccccc3nc12	-9	-1	97*	4	23
Cc1ccsc1C(=O)C1CCCN(CCO)C1 (stereo not given)	-2	-1	-3	5	18
Cc1ncc(CN2CCCC(C(=O)c3sccc3C)C2)s1 (stereo not given)	3	0	52*	-4	19
COc1cccc(C(=O)C2CCCN(C3CCOCC3)C2)c1 (stereo not given)	-1	0	88*	1	-9
CC1=CC2OC3CC4OC(=O)C=CC=CC(=O)OCCC(C)C(O)C(=O)OCC2(CC1)C4(C)C31CO1 (stereo not given)	·	·	·	-1	·
SMILES	Hep lipid drop	Redox H2O2 prof	L major viab	MPTP inh	T cruzi inh
CC(C)OC(=O)c1c(N)n(Cc2ccco2)c2nc3ccccc3nc12	·	3	56*	0	11
Cc1cc([N+](=O)[O-])c2ccccc2[n+]1[O-]	-40	·	·	1	79*
CN1CCN(c2ccc([N+](=O)[O-])c(N/N=C3\CN4CCC3CC4)c2)CC1	·	3	92*	4	40
C1=CC(Cc2cncs2)c2ccccc21 (stereo not given)	·	·	·	-2	·
CN1CCN(c2ccc(S(=O)(=O)C(F)(F)F)cc2[N+](=O)[O-])CC1	3	0	51*	0	25
CCOC(=O)C1(CCc2ccccc2)CCN(Cc2cccc3c2OCO3)CC1	-2	-2	79*	38	42
O=C(COc1ccccc1)N1CCN(CCN2C(=O)c3cccc4cccc(c34)C2=O)CC1	-7	0	58*	2	5
O=[N+]([O-])c1cccc(CN2CCN(Cc3ccc(Cl)cc3)CC2)c1	29	-2	85*	0	27
Clc1ccc(C(c2ccc(Cl)cc2)n2cc[n+](CC(OCc3ccc(Cl)cc3Cl)c3ccc(Cl)cc3Cl)c2)cc1 (stereo not given)	·	·	·	34	·
COC(=O)C1=CO[C@@H](C)[C@H]2CN3CC[C@]4(C(=O)Nc5ccccc54)[C@@H]3C[C@H]12	·	·	·	0	6
CCOC(=O)c1c(NS(=O)(=O)c2ccccc2)n(CCCOC)c2nc3ccccc3nc12	2	0	96*	-1	4
O=C(c1ccccc1)C(CN1CCCC1)c1ccccc1 (stereo not given)	-2	0	100*	-1	18
COC(=O)c1c(N)n(Cc2ccc(OC)cc2)c2nc3ccccc3nc12	-4	-1	52*	0	·
Clc1ccc(OCC#CCN2CCCCCC2)cc1	7	0	85*	-1	12
Cc1nc(C)c(C(=O)NN=Cc2ccc(N(CCCl)CCCl)cc2)s1	·	·	·	0	·
CC(C)(O)C(=O)Nc1ccc([N+](=O)[O-])c(C(F)(F)F)c1	·	·	·	0	·
CN1C(=O)C(=Cc2ccccc2Oc2ccc(Cl)cc2)C(=O)N(C)C1=O	-10	-2	62*	16	-4
CCOC(=O)C(O)(c1ccc(N(C)C(=O)c2ccc(Cl)c(Cl)c2)cc1)C(F)(F)F (stereo not given)	-26	-1	97*	-1	-4
Nc1ccccc1-[n+]1c(-c2ccccc2)cc(-c2ccccc2)cc1-c1ccccc1	-2	·	·	26	61*
COc1cc2c(cc1/C=C/[N+](=O)[O-])OCO2	5	1	100*	8	51
COCCn1c(O)c(/C=N/NC(=O)CSC(=S)N2CCCC2)c(=O)[nH]c1=S	·	·	·	-26	·
CCCCOc1ccc(CN2CCN(CCO)CC2)cc1	-17	-2	89*	0	-5
CON(C)C(=O)Nc1ccc(Cl)cc1	2	1	0	12	-17
CCCOc1ccccc1OCC(=O)N1CCN(CC(=O)N2CCOCC2)CC1	·	·	·	-1	·
COc1ccc(OC)c(-n2c(O)c(C=Nc3c(C)n(C)n(-c4ccccc4)c3=O)c(=O)[nH]c2=S)c1	1	·	·	1	-17
COc1ccc(C(=O)C2CCCN(C3CSCCSC3)C2)c(C)c1 (stereo not given)	-2	-2	97*	-4	8
Cn1c(O)c(Cc2cccc(Cl)c2Cl)c(=O)n(C)c1=O	8	·	·	-1	-6
CCCCOc1ccc(CN2CCN(CC)CC2)cc1	0	-3	86*	-6	12
